Experimental data from PMC7226180 (Cancer Science, 2020).
Read-outs that look alike come from different tables or passages of the source. Marks after values point to notes of the source that are not given here.

Columns and labels:
SW620 = test: cells; type: cell-based; details: Homo sapiens, SW-620, 144 h, read-out: Proliferation inhibition IC50 (mean ± SD)
MV4‐11 xenograft = test: MV4‐11 s.c. human tumor xenograft; type: in vivo, BALB/c nude mice; details: MV4‐11 s.c. xenograft, i.g., QD 20 d, 50 mg/kg
ES‐2 = test: cells; type: cell-based; details: Homo sapiens, ES-2, 144 h, read-out: Proliferation inhibition IC50 (mean ± SD)
MV‐4‐11 = test: cells; type: cell-based; details: Homo sapiens, MV4-11, 144 h, read-out: Proliferation inhibition IC50 (mean ± SD)
[1] = test system: U87‐MG‐Luc human glioblastoma; test: U87‐MG‐Luc human glioblastoma orthotopic model; type: in vivo, female BALB/c nude mice; details: for Median survival time (mean ± SEM): 75 mg/kg (vehicle 30 ± 1 d); for Increase life span: 75 mg/kg, compared with vehicle
In short: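 Female BALB/c nude mice, 6–8 weeks old, received 3 × 10⁵ U87-MG-Luc cells with 20% Matrigel. Cells were injected slowly into a skull hole about 2 mm right of the anterior fontanel and 1 mm ahead of the coronal. On day 8, mice were randomized by bioluminescence and dosed orally once daily. Survival was followed by Kaplan–Meier; life-span increase is relative to vehicle, with P by comparison to vehicle.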

[2] = test system: recurrent Rb‐positive glioblastoma; details: adult patients, phase II trial; cited from earlier work
T‐47D = test: cells; type: cell-based; details: Homo sapiens, T47D, 144 h, read-out: Proliferation inhibition IC50 (mean ± SD)
A549 = test: cells; type: cell-based; details: Homo sapiens, A549, 144 h, read-out: Proliferation inhibition IC50 (mean ± SD)
LN‐18 = test: cells; type: cell-based; details: Homo sapiens, LN-18, 144 h, read-out: Proliferation inhibition IC50 (mean ± SD)
MCF‐7/ARO = test: cells; type: cell-based; details: 144 h, read-out: Proliferation inhibition IC50 (mean ± SD)
HepG2 = test: cells; type: cell-based; details: Homo sapiens, HepG2, 144 h, read-out: Proliferation inhibition IC50 (mean ± SD)
Calu‐3 = test: cells; type: cell-based; details: Homo sapiens, Calu-3, 144 h, read-out: Proliferation inhibition IC50 (mean ± SD)
[3] = test system: ER+ metastatic breast cancer; details: patients, cited from earlier work
MCF‐7 cells = test: Senescence assay; type: cell-based; details: MCF‐7, 12‐day exposure, dose‐dependent
In short: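 MCF-7 cells grown at 37°C, 5% CO₂ in DMEM or RPMI-1640 with 10% FBS. Seeded in 6-well plates and exposed to the test compound at the indicated concentrations, or vehicle, for 12 days. Then stained with SA-β-galactosidase staining solution following the kit instructions. Stocks were 10 mmol/L in DMSO.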

U87‐MG xenograft = test: U87‐MG s.c. human tumor xenograft; type: in vivo, BALB/c nude mice; details: i.g., QD 18 d, 50 mg/kg
MCF‐7/ARO xenograft = test: MCF‐7/ARO s.c. human tumor xenograft, single agents; type: in vivo, BALB/c nude mice; details: MCF‐7/ARO s.c. xenograft, i.g., QD 21 d, 150 mg/kg
MCF‐7 xenograft = test: MCF‐7 s.c. human tumor xenograft; type: in vivo, BALB/c nude mice; details: 50 mg/kg; for TGI: MCF‐7 s.c. xenograft, i.g., QD 21 d; for Mean tumor size: MCF‐7 xenograft, day 20 (vehicle 703 mm^3)
Colo‐205 xenograft = test: Colo‐205 s.c. human tumor xenograft; type: in vivo, BALB/c nude mice; details: Colo‐205 s.c. xenograft, i.g., QD 14 d, 50 mg/kg
[4] = test system: Rb^Ser780 phosphorylation in MCF‐7 cells; test: Western blot of Rb, p‐Rb Ser780 and cyclin D1; type: cell-based; details: MCF‐7, 24 h; for Rb^Ser780 phosphorylation and total Rb protein levels: dose‐dependent
In short: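 MCF-7 cells were treated with a range of test compound concentrations for 24 h, then lysed in buffer containing phosphatase inhibitors. Lysates were separated, transferred and probed for Rb, p-Rb Ser780 and cyclin D, with β-tubulin or β-actin as loading controls. Bands were detected by HRP luminol chemiluminescence.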

MCF‐7 = test: cells; type: cell-based; details: Homo sapiens, MCF7, 144 h, read-out: Proliferation inhibition IC50 (mean ± SD)
[5] = test system: ER/progesterone receptor+/HER2− advanced breast cancer; details: women, LY2835219 plus anastrozole or letrozole; cited from earlier work
CDK3 = CDK3 (Homo sapiens, UniProt Q00526); test: Enzymatic profiling, LANCE Ultra assay; type: biochemical
breast cancer = details: cited from earlier work
in vivo = test: in vivo; set-up: species or system female BALB/c nude mice
[6] = female, BALB/c nude, mouse, in vivo, 75 mg/kg

Sequence of CDK3 (Q00526 whole entry): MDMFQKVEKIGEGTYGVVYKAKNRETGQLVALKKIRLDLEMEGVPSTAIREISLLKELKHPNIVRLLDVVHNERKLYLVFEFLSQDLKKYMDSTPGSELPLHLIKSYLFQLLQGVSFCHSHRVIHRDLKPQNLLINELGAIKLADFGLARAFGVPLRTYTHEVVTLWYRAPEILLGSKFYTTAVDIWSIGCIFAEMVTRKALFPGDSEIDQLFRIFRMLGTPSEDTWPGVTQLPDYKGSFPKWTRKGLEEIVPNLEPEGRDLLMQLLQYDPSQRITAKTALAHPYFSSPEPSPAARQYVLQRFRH
Sequence of CDK3 (P24864 whole entry, further chain): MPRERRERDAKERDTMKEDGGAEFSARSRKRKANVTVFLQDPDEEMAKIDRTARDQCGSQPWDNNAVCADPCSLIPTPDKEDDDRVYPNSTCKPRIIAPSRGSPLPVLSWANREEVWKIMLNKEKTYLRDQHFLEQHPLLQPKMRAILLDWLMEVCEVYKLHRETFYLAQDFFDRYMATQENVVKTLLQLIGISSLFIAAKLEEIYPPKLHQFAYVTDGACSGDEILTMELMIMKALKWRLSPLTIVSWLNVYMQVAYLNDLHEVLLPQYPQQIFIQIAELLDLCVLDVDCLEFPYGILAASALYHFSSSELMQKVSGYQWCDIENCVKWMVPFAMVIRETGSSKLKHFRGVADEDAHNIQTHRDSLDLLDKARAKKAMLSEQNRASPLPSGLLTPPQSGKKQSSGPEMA

| Compound | IC50 (SW620) [µM] | TGI (MV4‐11 xenograft) | IC50 (ES‐2) [µM] | IC50 (MV‐4‐11) [µM] | Median survival time (mean ± SEM) [1] [days] | Increase life span [1] [%] | IC50 (T‐47D) [µM] | IC50 (A549) [µM] | IC50 (LN‐18) [µM] | IC50 (MCF‐7/ARO) [µM] | IC50 (HepG2) [µM] | IC50 (Calu‐3) [µM] | Cell senescence (SA‐β‐gal staining) (MCF‐7 cells) | TGI (U87‐MG xenograft) | TGI (MCF‐7/ARO xenograft) | TGI (MCF‐7 xenograft) [%] | Mean tumor size (MCF‐7 xenograft) [mm^3] | TGI (Colo‐205 xenograft) | Expression of cyclin D1 [4] | Rb^Ser780 phosphorylation and total Rb protein levels [4] | further results |
| --- | --- | --- | --- | --- | --- | --- | --- | --- | --- | --- | --- | --- | --- | --- | --- | --- | --- | --- | --- | --- | --- |
| CC(=O)c1c(C)c2cnc(Nc3ccc(N4CCNCC4)cn3)nc2n(C2CCCC2)c1=O [Palbociclib, palbociclib] | 0.268 ± 0.0368 | 68^** % | 0.0534 ± 0.0013 | 0.0431 ± 0.0095 | 35 ± 10 | 16.67 | 1.12 ± 0.686 | 0.795 ± 0.0345 | 0.113 ± 0.0256 | 0.374 ± 0.0487 | 0.0606 ± 0.009 | > 10 | could induce cell senescence | 96^** % | 67^** % | 84 | 256 | 93^** % | without significantly altering | significant decrease | Single‐agent efficacy [2]: failed to achieve; Disease‐free survival ([3]; palbociclib together with letrozole): 20.2 months |
| CCN1CCN(Cc2ccc(Nc3ncc(F)c(-c4cc(F)c5nc(C)n(C(C)C)c5c4)n3)nc2)CC1 [LY2835219, abemaciclib] | 0.283 ± 0.0427 | 54^**, # % | 0.0278 ± 0.0103 | 0.0798 ± 0.0353 | 42 ± 2 | 40.00 | 0.672 ± 0.119 | 0.264 ± 0.0284 | 0.244 ± 0.003 | 0.327 ± 0.0438 | 0.0823 ± 0.0204 | 1.01 ± 0.03 | could induce cell senescence | 131^**,## % | 67^** % | 114 | 94 | 82^** % | without significantly altering | significant decrease | IC50 (MCF‐7): 0.218 ± 0.0087 µM; Objective response rate and PFS [5]: significantly improved; IC50 (CDK3): 0.482 µM; PFS (breast cancer; LY2835219 plus fulvestrant): 16.4 months; Levels in the plasma and brain compared with SPH3643 (in vivo; 24 hours after the final dose): markedly lower; Kp at 1.5 h (in vivo; [6]): 0.26 ± 0.13; Kp at 24 h (in vivo; [6]): 0.27 ± 0.08 |
| C[C@]12CC[C@@H]3c4ccc(O)cc4C[C@@H](CCCCCCCCC[S+]([O-])CCCC(F)(F)C(F)(F)F)[C@H]3[C@@H]1CC[C@@H]2O (stereo partly drawn) [fulvestrant] | – | – | – | – | – | – | – | – | – | – | – | – | – | – | – | – | – | – | – | – | PFS (breast cancer; fulvestrant alone): 9.3 months |
| N#Cc1ccc(C(c2ccc(C#N)cc2)n2cncn2)cc1 [Letrozole, letrozole] | – | – | – | – | – | – | – | – | – | – | – | – | – | – | – | – | – | – | – | – | Disease‐free survival ([3]; letrozole single‐agent treatment): 10.2 months |
